Screening data from PubChem BioAssay.
aDG glyco up: activators of alpha-DG glycosylation, primary screen, uHTS, Pro5-aDG cells, AlphaScreen. alpha-DG glycosylation AlphaScreen (IIH6); 0% Pro5, 100% B10-LARGE cell signal. activation, % at 10 µM. actives 0.22% (n = 360,000). AID 624168, 2012;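 active = activation of at least 8% versus controls, or a plate z-score of at least 8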;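 also: Pro5 are CHO cells carrying HIG-tagged alpha-DG that lacks glycosylation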
HNF4A DNA FP: change in binding of human HNF4A to DNA, primary screen, biochemical, fluorescence polarization, FITC-DNA; Hepatocyte nuclear factor 4-alpha (Homo sapiens), P41235; 1 h; activity change, % at 10 µM; actives 0.3% (n = 360,000); AID 1224865, 2016; in the data active = activity change above about 30%, passing the limit was not always enough
Xi reactivation: activators of inactive X chromosome reactivation, primary screen, imaging, XiGFP fibroblasts, GFP high-content imaging, set 2; XiGFP mouse fibroblasts, % GFP-positive cells imaging, 3 d; cells co-treated with 5-aza-dC sensitizer; scaled so ellipticine positive control = 100%; activation, % at 7.58 µM; actives 0.055% (n = 360,000); AID 743238, 2013;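 active = mean normalized replicate activation at least 10% and every replicate at or above 10%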;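 also: 0% = median of on-plate neutral control wells and 100% = ellipticine 6 µM median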
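System: 68-5-11 XiGFP fibroblast line | Buffer or medium: DMEM containing 5-aza-dC | Compound: Single point | Times: Compounds 3 days, fix/stain 15 min at room temperature | Benchmarks: Positive control ellipticine, 6 µM final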
CSN inh: inhibitors of CSN-mediated cullin deneddylation, primary screen, biochemical, fluorescence polarization, uHTS; actives 0.38% (n = 360,000); inhibition, % at 12.5 µM; COP9 signalosome complex subunit 5 (Homo sapiens), Q92905; Purified CSN, SCF-Nedd8-OG deneddylation; AID 651999, 2013;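 active = pattern-corrected inhibition above about 35%, with an unprinted fluorescence ratio check between 0.5 and 1.5, limit read from the data, passing the limit was not always enough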;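 also: 0% = enzyme with substrate and 100% = substrate without enzyme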
Target sequence (Q92905 whole entry, looked up, one chain of several): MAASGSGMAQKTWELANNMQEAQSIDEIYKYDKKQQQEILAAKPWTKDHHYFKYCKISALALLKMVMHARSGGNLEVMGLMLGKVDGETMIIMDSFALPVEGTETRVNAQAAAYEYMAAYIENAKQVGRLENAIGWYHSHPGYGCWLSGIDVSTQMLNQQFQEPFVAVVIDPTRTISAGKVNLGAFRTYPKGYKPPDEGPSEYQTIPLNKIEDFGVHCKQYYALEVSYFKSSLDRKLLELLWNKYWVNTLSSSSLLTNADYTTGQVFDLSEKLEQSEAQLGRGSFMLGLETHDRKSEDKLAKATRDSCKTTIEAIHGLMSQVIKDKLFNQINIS
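Test system: Human Csn5 produced in HEK293T cells | Compound: 12.5 µM single point | Times: 90 min, room temperature | Signal: Fluorescence polarization readout | Read-out basis: % inhibition of substrate cleavage by Csn5 | Controls: no-enzyme wells high, enzyme-with-substrate wells low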
Rpn11 block: Rpn11 (PSMD14) deubiquitinase inhibitors, primary screen, biochemical, fluorescence polarization, uHTS. inhibition, % at 20 µM. human 26S proteasome, Ub4-pepOG fluorescence polarization; 20S core pre-blocked with epoxomicin. actives 0.59% (n = 360,000);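 active = inhibition at 20 µM, scaled to each plate's controls, above about 33%, limit read from the data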
TPT1 inhibitor: Candida albicans TPT1 enzyme inhibitors, primary screen, biochemical, fluorescence polarization | tRNA 2'-phosphotransferase TPT1 (Candida albicans SC5314) | recombinant caTPT1, FP RNA substrate dephosphorylation | inhibition, % at 5 µM | actives 0.81% (n = 300,000);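 active = inhibition above the mean of all tested compounds plus 3 SD, set per screening campaign, cut at about 24% in these data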;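 also: plate controls were DMSO alone for no effect and ferristatin control at 100 nM for full effect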
The depositor's hits bear a star; . = not tested or not shown. The list is not random: actives were taken first. Their share in the collection is about 1.3%.

SMILES	aDG glyco up	HNF4A DNA FP	Xi reactivation	CSN inh	Rpn11 block	TPT1 inhibitor
COc1ccc(OC)c(Nc2nc3nonc3nc2N2CCCCC2)c1	0.0	39.5*	.	10.5	.	-2.2
CCc1ccc(S(=O)(=O)Nc2cc(SCC(=O)O)c(O)c3ccccc23)cc1	8.1*	-0.2	0.0	35.0	5.8	-2.3
CN(C)CCCNC(=O)C[C@H]1C[C@H](C(=O)N2CCCCC2)[C@@]2(CCc3ccccc3)c3[nH]c4cc(-c5ccco5)ccc4c3CCN2C1=O	0.5	-3.4	0.4	1.9	-2.6	.
CC(C)n1c(O)c(N=Nc2ccc(Cl)nn2)c2ccccc21	-0.3	33.1	0.2	43.7*	.	4.0
CCCC(=O)N1CC2(C1)CN(C(=O)Cc1ccccn1)[C@@H](CO)c1[nH]c3cc(OC)ccc3c12	.	.	0.1	.	.	.
O=c1ccc2cc3c([nH]c4ccc(Br)cc43)oc-2c1O	-0.1	86.6	.	29.0	45.7*	14.2
CCN(CC)C(=O)C1=C(C)N(Cc2ccc(OC)cc2)C(=O)C(CC(=O)NCCc2ccccn2)C1 (stereo unspecified)	0.0	0.7	0.0	85.3*	1.2	.
CC=Cc1ccc2n(c1=O)C[C@H]1[C@H](CO)[C@@H](C(=O)NCC3CC3)N(CCC)[C@@H]21 (mixture of isomers)	.	.	0.0	.	.	.
COc1ccc(CCNc2nc(C)nc3c2oc2ccccc23)cc1OC	6.0	1.9	.	2.5	-9.8	1.4
O=C(/C=C/c1ccc([N+](=O)[O-])cc1)N1CCN(Cc2ccccc2)CC1	0.2	3.2	-0.1	-4.3	-2.9	-0.5
Cc1c(Cl)cccc1NC(=S)Nc1ccc2[nH]c(=O)[nH]c2c1	-0.2	38.9*	-0.1	-3.0	-7.5	-1.1
COC(=O)c1c(NC(C)=O)sc2c1CCCCC2	-0.1	2.1	-0.2	104.3*	7.0	-1.1
COc1cccc(C(=O)NC2CC3CCCC(C2)N3CC(=O)Nc2ccccc2)c1 (stereo unspecified)	0.8	0.4	.	62.1*	31.6	0.9
CN(CC(=O)Nc1ccc(Cl)c(Cl)c1)CC(=O)Nc1ccc2c(c1)OCO2	0.0	1.4	120.4*	-1.0	-4.1	.
C[C@H]1CN([C@@H](C)CO)C(=O)c2cccc(NS(=O)(=O)c3ccc(F)cc3)c2O[C@@H]1CN(C)Cc1ccc(C(=O)O)cc1	.	.	2.3	.	.	.
CC1CC(=O)N(c2ccc(NCc3ccc(Cl)cc3)c([N+](=O)[O-])c2)C1=O (stereo unspecified)	-0.1	-2.7	0.4	39.3*	.	1.0
CCCNC(=O)C1CCN(S(=O)(=O)c2c(C)noc2/C=C\c2ccc(OC)cc2)CC1	0.1	2.7	-0.1	-3.9	0.7	1.0
CC12CCC(C(N)C1=O)C2(C)C (stereo unspecified)	0.0	-0.7	-0.1	-1.7	-8.8	.
COc1ccc(-c2cnc3c(NC(C)=O)cc(-c4ccsc4)cn23)cc1OC	-0.2	17.4	.	27.5	54.5*	.
COc1cccc(C(=O)/C=C/Nc2ccc(S(=O)(=O)Nc3onc(C)c3C)cc2)c1	0.3	84.6*	0.1	-9.2	19.9	-3.2
Cc1cccc(C)c1N=Cc1c(O)n(-c2nccs2)c(=O)c2ccccc12	0.1	1.0	.	-7.1	-30.1	1.1
CCOC(=O)/C(C#N)=N\Nc1cc(Cl)ccc1OC	0.0	74.9*	0.1	23.5	9.5	7.1
COc1ccccc1NC(=O)N[C@H]1CC[C@@H](CCn2cc(-c3ccccc3)nn2)O[C@@H]1CO	.	.	-0.1	.	.	.
CC1=C/C(=C\c2ccc(Br)o2)C(=O)O1	0.1	-37.4	-0.1	32.3	4.9	5.9
